# ChEMBL document CHEMBL3407339, “A novel series of thiazolyl-pyrazoline derivatives: synthesis and evaluation of antifungal activity, cytotoxicity and genotoxicity” (Eur J Med Chem, 2015)
# Tests used:
# [1] = test system: Nakaseomyces glabratus; test: Antifungal activity against Candida glabrata clinical isolate after 48 hrs by broth microdilution assay; assay type: functional
# Summary of the method: (§1)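 Broth microdilution of DMSO stocks serially diluted in sterile water (4 to 0.0039 mg/mL). Yeasts grown on SDA at 37 °C for 24 h, suspended in double-strength PDB at 10⁵ spores/mL. Incubated at 37 °C for 48 h, then sprayed with 0.5% aqueous TTC. MIC = lowest concentration inhibiting visible growth. Ketoconazole reference.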
# [2] = test system: Candida albicans; test: Antifungal activity against Candida albicans ATCC 90028 after 48 hrs by broth microdilution assay; assay type: functional; details: ATCC 90028, 48 h; summary of the method: as §1
# [3] = test system: Candida tropicalis; test: Antifungal activity against Candida tropicalis NRLL Y 12968 after 48 hrs by broth microdilution assay; assay type: functional; details: NRLL Y 12968, 48 h; summary of the method: as §1
# [4] = test system: Pichia kudriavzevii; test: Antifungal activity against Candida krusei NRLL Y 7179 after 48 hrs by broth microdilution assay; assay type: functional; details: NRLL Y 7179, 48 h; summary of the method: as §1
# [5] = test system: [Candida] zeylanoides; test: Antifungal activity against Candida zeylanoides NRLL Y 1774 after 48 hrs by broth microdilution assay; assay type: functional; details: Dujonia zeylanoides, NRLL Y 1774, 48 h; summary of the method: as §1
# [6] = test system: Candida parapsilosis; test: Antifungal activity against Candida parapsilosis NRLL Y 12696 after 48 hrs by broth microdilution assay; assay type: functional; details: Lodderomyces parapsilosis, NRLL Y 12696, 48 h; summary of the method: as §1
# [7] = test system: Aspergillus flavus; test: Antifungal activity against Aspergillus flavus NRRL 980 after 72 hrs by broth microdilution assay; assay type: functional; details: NRRL 980, 72 h
# Summary of the method: (§2)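 Compounds dissolved in DMSO, diluted in sterile distilled water from 4 to 0.0039 mg/mL. Molds grown on PDA at 25 °C for 5 days, suspended in double-strength PDB at 10⁵ spores/mL. Incubated at 25 °C for 72 h; mycelial growth read under stereo microscope. MIC = lowest concentration inhibiting visible growth. Ketoconazole reference.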
# [8] = test system: Aspergillus niger; test: Antifungal activity against Aspergillus niger ATCC 1094 after 72 hrs by broth microdilution assay; assay type: functional; details: ATCC 1094, 72 h; summary of the method: as §2
# [9] = test system: Aspergillus parasiticus; test: Antifungal activity against Aspergillus parasiticus NRRL 465 after 72 hrs by broth microdilution assay; assay type: functional; details: NRRL 465, 72 h; summary of the method: as §2
# [10] = test system: Fusarium solani; test: Antifungal activity against Fusarium solani NRRL 13414 after 72 hrs by broth microdilution assay; assay type: functional; details: NRRL 13414, 72 h; summary of the method: as §2
# [11] = test system: Salmonella typhimurium; test: Mutagenicity in Salmonella typhimurium TA98 at 0.156 mg/ml after 48 hrs by AMES MPF assay in presence of Sprague-Dawley rat liver microsomal S9 fraction relative to baseline; assay type: toxicity, organism-based; details: salmonella enterica subsp. enterica serovar typhimurium
# Summary of the method: (§3)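 Ames MPF fluctuation test with TA98/TA100. Overnight cultures (37 °C, 14–16 h) mixed with exposure medium; ±Aroclor-1254-induced rat liver S9 (final 4.5% v/v). Compounds in DMSO, 0.156–5 mg/mL. 90 min exposure at 37 °C, then indicator medium; 48 wells per concentration, 48 h at 37 °C, in triplicate. Yellow wells counted; fold induction over baseline (mean + 1 SD of zero-dose control).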
# [12] = test system: Salmonella typhimurium; test: Mutagenicity in Salmonella typhimurium TA98 at 0.3125 mg/ml after 48 hrs by AMES MPF assay in presence of Sprague-Dawley rat liver microsomal S9 fraction relative to baseline; assay type: toxicity, organism-based; details: salmonella enterica subsp. enterica serovar typhimurium; summary of the method: as §3
# [13] = test system: Salmonella typhimurium; test: Mutagenicity in Salmonella typhimurium TA98 at 0.625 mg/ml after 48 hrs by AMES MPF assay in presence of Sprague-Dawley rat liver microsomal S9 fraction relative to baseline; assay type: toxicity, organism-based; details: salmonella enterica subsp. enterica serovar typhimurium; summary of the method: as §3
# [14] = test system: Salmonella typhimurium; test: Mutagenicity in Salmonella typhimurium TA98 at 1.25 mg/ml after 48 hrs by AMES MPF assay in presence of Sprague-Dawley rat liver microsomal S9 fraction relative to baseline; assay type: toxicity, organism-based; details: salmonella enterica subsp. enterica serovar typhimurium; summary of the method: as §3
# [15] = test system: Salmonella typhimurium; test: Mutagenicity in Salmonella typhimurium TA98 at 2.5 mg/ml after 48 hrs by AMES MPF assay in presence of Sprague-Dawley rat liver microsomal S9 fraction relative to baseline; assay type: toxicity, organism-based; details: salmonella enterica subsp. enterica serovar typhimurium; summary of the method: as §3
# [16] = test system: Salmonella typhimurium; test: Mutagenicity in Salmonella typhimurium TA98 at 5 mg/ml after 48 hrs by AMES MPF assay in presence of Sprague-Dawley rat liver microsomal S9 fraction relative to baseline; assay type: toxicity, organism-based; details: salmonella enterica subsp. enterica serovar typhimurium; summary of the method: as §3
# [17] = test system: Salmonella typhimurium; test: Mutagenicity in Salmonella typhimurium TA98 at 0.156 mg/ml after 48 hrs by AMES MPF assay in absence of Sprague-Dawley rat liver microsomal S9 fraction relative to baseline; assay type: toxicity, organism-based; details: salmonella enterica subsp. enterica serovar typhimurium; summary of the method: as §3
# [18] = test system: Salmonella typhimurium; test: Mutagenicity in Salmonella typhimurium TA98 at 0.3125 mg/ml after 48 hrs by AMES MPF assay in absence of Sprague-Dawley rat liver microsomal S9 fraction relative to baseline; assay type: toxicity, organism-based; details: salmonella enterica subsp. enterica serovar typhimurium; summary of the method: as §3
# [19] = test system: Salmonella typhimurium; test: Mutagenicity in Salmonella typhimurium TA98 at 0.625 mg/ml after 48 hrs by AMES MPF assay in absence of Sprague-Dawley rat liver microsomal S9 fraction relative to baseline; assay type: toxicity, organism-based; details: salmonella enterica subsp. enterica serovar typhimurium; summary of the method: as §3
# [20] = test system: Salmonella typhimurium; test: Mutagenicity in Salmonella typhimurium TA98 at 1.25 mg/ml after 48 hrs by AMES MPF assay in absence of Sprague-Dawley rat liver microsomal S9 fraction relative to baseline; assay type: toxicity, organism-based; details: salmonella enterica subsp. enterica serovar typhimurium; summary of the method: as §3
# [21] = test system: Salmonella typhimurium; test: Mutagenicity in Salmonella typhimurium TA98 at 2.5 mg/ml after 48 hrs by AMES MPF assay in absence of Sprague-Dawley rat liver microsomal S9 fraction relative to baseline; assay type: toxicity, organism-based; details: salmonella enterica subsp. enterica serovar typhimurium; summary of the method: as §3
# [22] = test system: Salmonella typhimurium; test: Mutagenicity in Salmonella typhimurium TA98 at 5 mg/ml after 48 hrs by AMES MPF assay in absence of Sprague-Dawley rat liver microsomal S9 fraction relative to baseline; assay type: toxicity, organism-based; details: salmonella enterica subsp. enterica serovar typhimurium; summary of the method: as §3
# [23] = test system: Salmonella typhimurium; test: Mutagenicity in Salmonella typhimurium TA100 at 0.156 mg/ml after 48 hrs by AMES MPF assay in presence of Sprague-Dawley rat liver microsomal S9 fraction relative to baseline; assay type: toxicity, organism-based; details: salmonella enterica subsp. enterica serovar typhimurium; summary of the method: as §3
# [24] = test system: Salmonella typhimurium; test: Mutagenicity in Salmonella typhimurium TA100 at 0.3125 mg/ml after 48 hrs by AMES MPF assay in presence of Sprague-Dawley rat liver microsomal S9 fraction relative to baseline; assay type: toxicity, organism-based; details: salmonella enterica subsp. enterica serovar typhimurium; summary of the method: as §3
# [25] = test system: Salmonella typhimurium; test: Mutagenicity in Salmonella typhimurium TA100 at 0.625 mg/ml after 48 hrs by AMES MPF assay in presence of Sprague-Dawley rat liver microsomal S9 fraction relative to baseline; assay type: toxicity, organism-based; details: salmonella enterica subsp. enterica serovar typhimurium; summary of the method: as §3
# [26] = test system: Salmonella typhimurium; test: Mutagenicity in Salmonella typhimurium TA100 at 1.25 mg/ml after 48 hrs by AMES MPF assay in presence of Sprague-Dawley rat liver microsomal S9 fraction relative to baseline; assay type: toxicity, organism-based; details: salmonella enterica subsp. enterica serovar typhimurium; summary of the method: as §3
# [27] = test system: Salmonella typhimurium; test: Mutagenicity in Salmonella typhimurium TA100 at 2.5 mg/ml after 48 hrs by AMES MPF assay in presence of Sprague-Dawley rat liver microsomal S9 fraction relative to baseline; assay type: toxicity, organism-based; details: salmonella enterica subsp. enterica serovar typhimurium; summary of the method: as §3
# [28] = test system: Salmonella typhimurium; test: Mutagenicity in Salmonella typhimurium TA100 at 5 mg/ml after 48 hrs by AMES MPF assay in presence of Sprague-Dawley rat liver microsomal S9 fraction relative to baseline; assay type: toxicity, organism-based; details: salmonella enterica subsp. enterica serovar typhimurium; summary of the method: as §3
# [29] = test system: Salmonella typhimurium; test: Mutagenicity in Salmonella typhimurium TA100 at 0.156 mg/ml after 48 hrs by AMES MPF assay in absence of Sprague-Dawley rat liver microsomal S9 fraction relative to baseline; assay type: toxicity, organism-based; details: salmonella enterica subsp. enterica serovar typhimurium; summary of the method: as §3
# [30] = test system: Salmonella typhimurium; test: Mutagenicity in Salmonella typhimurium TA100 at 0.3125 mg/ml after 48 hrs by AMES MPF assay in absence of Sprague-Dawley rat liver microsomal S9 fraction relative to baseline; assay type: toxicity, organism-based; details: salmonella enterica subsp. enterica serovar typhimurium; summary of the method: as §3
# [31] = test system: Salmonella typhimurium; test: Mutagenicity in Salmonella typhimurium TA100 at 0.625 mg/ml after 48 hrs by AMES MPF assay in absence of Sprague-Dawley rat liver microsomal S9 fraction relative to baseline; assay type: toxicity, organism-based; details: salmonella enterica subsp. enterica serovar typhimurium; summary of the method: as §3
# [32] = test system: Salmonella typhimurium; test: Mutagenicity in Salmonella typhimurium TA100 at 1.25 mg/ml after 48 hrs by AMES MPF assay in absence of Sprague-Dawley rat liver microsomal S9 fraction relative to baseline; assay type: toxicity, organism-based; details: salmonella enterica subsp. enterica serovar typhimurium; summary of the method: as §3
# [33] = test system: Salmonella typhimurium; test: Mutagenicity in Salmonella typhimurium TA100 at 2.5 mg/ml after 48 hrs by AMES MPF assay in absence of Sprague-Dawley rat liver microsomal S9 fraction relative to baseline; assay type: toxicity, organism-based; details: salmonella enterica subsp. enterica serovar typhimurium; summary of the method: as §3
# [34] = test system: Salmonella typhimurium; test: Mutagenicity in Salmonella typhimurium TA100 at 5 mg/ml after 48 hrs by AMES MPF assay in absence of Sprague-Dawley rat liver microsomal S9 fraction relative to baseline; assay type: toxicity, organism-based; details: salmonella enterica subsp. enterica serovar typhimurium; summary of the method: as §3
# [35] = test system: A549; test: Antiproliferative activity against human A549 cells after 24 hrs by XTT assay; assay type: functional, cell-based; details: A549, 24 h
# Summary of the method: (§4)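 A549 cells in RPMI and NIH/3T3 cells in DMEM, each with fetal calf serum, antibiotics and 7.5% NaHCO₃, at 37 °C, 5% CO₂. Seeded at 20,000 cells/well, 24 h, then compounds added in medium at 500–3.9 doses (final DMSO <0.1%) for 24 h. XTT read after 3 h at 480 nm (ref 680 nm). IC₅₀ by non-linear regression; triplicates; cisplatin control.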
# [36] = Cytotoxicity against mouse NIH/3T3 cells after 24 hrs by XTT assay; assay type: cell-based; details: NIH3T3, 24 h; summary of the method: as §4
compound,measurement,setting,value
Cc1ccc(C2=NN(c3nc(-c4ccc(C#N)cc4)cs3)C(c3ccc(F)cc3)C2)s1 (stereo unspecified),MIC,[1],125 µg/mL
same,MIC,[2],250 µg/mL
same,MIC,[3],250 µg/mL
same,MIC,[4],250 µg/mL
same,MIC,[5],250 µg/mL
same,MIC,[6],250 µg/mL
same,MIC,[7],125 µg/mL
same,MIC,[8],250 µg/mL
same,MIC,[9],250 µg/mL
same,MIC,[10],250 µg/mL
same,fold change (FC),[11],0.27
same,fold change (FC),[12],0.18
same,fold change (FC),[13],1.07
same,fold change (FC),[14],0.44
same,fold change (FC),[15],0.89
same,fold change (FC),[16],1.16
same,fold change (FC),[17],1.78
same,fold change (FC),[18],1.56
same,fold change (FC),[19],1.11
same,fold change (FC),[20],1.11
same,fold change (FC),[21],1.56
same,fold change (FC),[22],1.33
same,fold change (FC),[23],1.01
same,fold change (FC),[24],0.94
same,fold change (FC),[25],0.86
same,fold change (FC),[26],0.7
same,fold change (FC),[27],0.55
same,fold change (FC),[28],1.01
same,fold change (FC),[29],0.8
same,fold change (FC),[30],0.74
same,fold change (FC),[31],0.74
same,fold change (FC),[32],0.31
same,fold change (FC),[33],0.31
same,fold change (FC),[34],0.8
same,IC50,[35],322 µg/mL
same,IC50,[36],250 µg/mL
